Test results from ChEMBL document CHEMBL1142221, “Nootropic alpha7 nicotinic receptor allosteric modulator derived from GABAA receptor modulators” (Proc Natl Acad Sci U S A, 2007).
The source made the active and inactive calls. No cut-off for these calls is given here.

Assays:
[1] = target: T1, Neuronal acetylcholine receptor; alpha4/beta2 (Homo sapiens) (UniProt P17787+P43681); assay: Activation of human nAChR alpha-4-beta-2 expressed in Xenopus oocytes assessed as modulation of nicotine-induced current by measuring ratio of I/Imax current by two-electrode voltage-clamp method; assay type: cell-based; details: Oocyte
Method in brief: (§1)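 Oocytes injected with 0.005–50 ng mRNA per subunit (α4β2 and α3β4 at 1:1; α1β1γδ at 1:1:1:1; α7 and 5-HT3A single). Two-electrode voltage clamp at −70 mV, 3–14 days post-injection. Ca²⁺-free Ringer's with BaCl₂ replacing Ca²⁺ (pH 7.4) to limit Ca²⁺-activated Cl⁻ currents. Rapid linear-array application. Current expressed as I/I_max; concentration–effect data fit to a four-parameter logistic. For α7, agonist was fixed at EC₅.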

[2] = target: T1, Neuronal acetylcholine receptor; alpha4/beta2 (Homo sapiens); assay: Activity at human nAChR alpha4beta2 expressing Xenopus oocytes assessed as stimulation of nicotine-induced current at 10 uM by two-electrode voltage-clamp method; assay type: cell-based; details: Oocyte; method in brief: as §1
[3] = target: T2, Neuronal acetylcholine receptor subunit alpha-7 (Homo sapiens, UniProt P36544); assay: Activation of human alpha-7 nAChR expressed in Xenopus oocytes assessed as modulation of nicotine-induced current by two-electrode voltage-clamp method; assay type: cell-based, Oocyte; method in brief: as §1
[4] = target: GABA-A receptor; alpha-2/beta-3/gamma-2 (Homo sapiens) (UniProt P18507+P28472+P47869); assay: Activation of human GABAA alpha-2-beta-3-gamma-2L receptor expressed in Xenopus oocytes assessed as modulation of GABA-induced current by measuring ratio of I/Imax current by two-electrode voltage-clamp method; details: Oocyte
[5] = target: T3, GABA-A receptor; alpha-2/beta-3/gamma-2 (Homo sapiens, UniProt P18507+P28472+P47869); assay: Activation of human GABAA alpha-2-beta-3-gamma-2L receptor expressed in Xenopus oocytes assessed as modulation of GABA-induced current by two-electrode voltage-clamp method
T3 sequence (P18507 whole entry): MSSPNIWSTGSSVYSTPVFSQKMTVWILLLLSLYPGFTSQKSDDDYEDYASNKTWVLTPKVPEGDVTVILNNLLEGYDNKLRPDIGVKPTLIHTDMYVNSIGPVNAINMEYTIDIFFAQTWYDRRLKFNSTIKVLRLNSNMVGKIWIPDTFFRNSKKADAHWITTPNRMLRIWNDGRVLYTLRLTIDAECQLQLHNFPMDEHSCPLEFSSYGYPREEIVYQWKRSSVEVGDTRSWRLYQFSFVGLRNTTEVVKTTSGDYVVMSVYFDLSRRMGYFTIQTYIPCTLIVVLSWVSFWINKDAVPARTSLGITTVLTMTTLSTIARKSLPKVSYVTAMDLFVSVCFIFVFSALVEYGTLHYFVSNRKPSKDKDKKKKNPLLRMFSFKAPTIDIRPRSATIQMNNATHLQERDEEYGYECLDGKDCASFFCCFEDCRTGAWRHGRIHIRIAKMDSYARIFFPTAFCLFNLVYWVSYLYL
T3 sequence (P28472 whole entry): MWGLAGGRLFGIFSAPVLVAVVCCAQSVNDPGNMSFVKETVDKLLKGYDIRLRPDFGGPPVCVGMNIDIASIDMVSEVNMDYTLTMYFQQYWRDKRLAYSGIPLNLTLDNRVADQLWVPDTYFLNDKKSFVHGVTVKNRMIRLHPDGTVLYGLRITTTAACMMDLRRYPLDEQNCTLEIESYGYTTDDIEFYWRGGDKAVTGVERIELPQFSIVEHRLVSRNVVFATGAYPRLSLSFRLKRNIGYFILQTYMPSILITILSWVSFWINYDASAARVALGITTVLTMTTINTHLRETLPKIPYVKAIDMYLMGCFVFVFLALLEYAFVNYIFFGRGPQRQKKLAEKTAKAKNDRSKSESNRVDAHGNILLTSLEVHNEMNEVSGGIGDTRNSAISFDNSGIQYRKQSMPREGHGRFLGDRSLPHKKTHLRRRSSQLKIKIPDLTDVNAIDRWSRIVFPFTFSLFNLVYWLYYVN
T3 sequence (P47869 whole entry): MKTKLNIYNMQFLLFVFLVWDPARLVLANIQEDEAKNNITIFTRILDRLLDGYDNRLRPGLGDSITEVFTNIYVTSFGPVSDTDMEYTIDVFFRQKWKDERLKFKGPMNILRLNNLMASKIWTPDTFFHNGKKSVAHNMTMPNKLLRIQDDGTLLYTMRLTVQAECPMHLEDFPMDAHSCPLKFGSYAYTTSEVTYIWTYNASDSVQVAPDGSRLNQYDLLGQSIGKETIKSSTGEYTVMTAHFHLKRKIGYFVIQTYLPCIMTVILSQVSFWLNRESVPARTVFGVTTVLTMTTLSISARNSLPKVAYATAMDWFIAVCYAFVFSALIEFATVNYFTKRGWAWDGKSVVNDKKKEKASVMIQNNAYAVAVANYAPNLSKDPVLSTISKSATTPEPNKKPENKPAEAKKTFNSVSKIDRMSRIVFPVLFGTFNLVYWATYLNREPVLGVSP

[6] = target: T2, Neuronal acetylcholine receptor subunit alpha-7; assay: Activation of human alpha-7 nAChR expressed in Xenopus oocytes assessed as modulation of nicotine-induced current by measuring ratio of I/Imax current by two-electrode voltage-clamp method; assay type: cell-based; details: Oocyte; method in brief: as §1
[7] = target: T4, 5-hydroxytryptamine receptor 3A (Homo sapiens) (UniProt P46098); assay: Activity at human 5HT3A receptor expressed in Xenopus oocytes assessed as stimulation of […] current at 10 uM by two-electrode voltage-clamp method; assay type: cell-based; details: Oocyte; method in brief: as §1
T4 sequence (whole entry): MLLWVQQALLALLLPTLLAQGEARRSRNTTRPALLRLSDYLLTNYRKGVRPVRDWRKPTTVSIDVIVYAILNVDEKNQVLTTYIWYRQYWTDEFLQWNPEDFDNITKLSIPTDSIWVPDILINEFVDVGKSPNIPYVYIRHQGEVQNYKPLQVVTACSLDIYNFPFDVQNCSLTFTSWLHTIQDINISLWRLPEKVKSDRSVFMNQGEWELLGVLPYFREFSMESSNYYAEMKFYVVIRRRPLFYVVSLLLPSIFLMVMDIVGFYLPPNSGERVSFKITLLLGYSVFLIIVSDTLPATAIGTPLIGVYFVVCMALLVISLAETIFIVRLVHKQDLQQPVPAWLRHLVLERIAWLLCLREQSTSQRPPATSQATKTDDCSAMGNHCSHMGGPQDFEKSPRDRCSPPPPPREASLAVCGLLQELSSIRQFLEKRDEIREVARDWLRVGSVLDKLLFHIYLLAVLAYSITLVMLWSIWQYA

T2 sequence (P36544 whole entry): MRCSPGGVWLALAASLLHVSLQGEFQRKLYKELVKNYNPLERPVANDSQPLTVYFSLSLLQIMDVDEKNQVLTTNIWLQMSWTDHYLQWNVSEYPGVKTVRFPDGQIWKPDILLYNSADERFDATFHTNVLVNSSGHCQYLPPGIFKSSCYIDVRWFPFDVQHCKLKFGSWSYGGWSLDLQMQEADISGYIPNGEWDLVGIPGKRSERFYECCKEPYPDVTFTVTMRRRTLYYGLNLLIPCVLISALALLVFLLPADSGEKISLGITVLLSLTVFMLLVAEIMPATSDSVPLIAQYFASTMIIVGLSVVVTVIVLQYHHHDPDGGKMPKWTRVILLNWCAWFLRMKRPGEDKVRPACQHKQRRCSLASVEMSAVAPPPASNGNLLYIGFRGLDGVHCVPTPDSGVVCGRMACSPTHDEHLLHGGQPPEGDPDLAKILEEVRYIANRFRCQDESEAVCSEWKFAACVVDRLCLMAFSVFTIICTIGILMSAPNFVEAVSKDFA

CCOC(=O)/C(=C\Nc1ccc(OCC)cc1)C(=O)c1ccccc1Cl
Activity [1]: inactive
Activity [2]: inactive
EC50 [3]: 1.8 µM
Ratio [4]: 0.93
EC50 [5]: 0.2 µM
Ratio [6]: 0.86
Activity [7]: inactive
